Compound activity deposited in PubChem BioAssay by several laboratories.
Rows were chosen to be rich in hits. Some 2% of all compounds tested hit in one or more screens of this group.
beta cell repl = inducers of beta-cell replication in MIN6 cells; AID 2380; MIN6 cells proliferation, ATPlite luminescence, 48 h; cells starved in 0.2% serum; 100% = growth in 10% serum; 330,000 compounds, 0.29% hits; proliferation, % at 10 µM;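 active = compounds whose signal lies at least 3.5 SD above the mean of all wells on their plate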;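 also: 0% = DMSO-treated cells in low-serum medium and 100% = 10% serum control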
IMP-1 inhibitor = inhibitors of Pseudomonas aeruginosa IMP-1 metallo-beta-lactamase; purified IMP-1, nitrocefin hydrolysis, epi-absorbance fluorescence; inhibition, % at 5.6 µM; 290,000 compounds, 0.45% hits; AID 1556;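 active = inhibition above the mean plus 3 SD of all compounds in the same screening run, cut at about 4.5% in these data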;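 also: 0% = IMP-1 with DMSO and 100% = DMSO wells lacking enzyme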
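System: Purified recombinant IMP-1 metallo-beta-lactamase enzyme | Measured by: Fluorescence quenching readout, ex 480/em 530 nm | Replication: Singlicate | Incubation: 15 min preincubation plus 25 min reaction at 25 °C | Evaluation: Percent inhibition from optical density relative to buffer-blank wells | Benchmarks: DMSO with and without IMP-1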
ATG4B inh = blocks human ATG4B protease cleavage of LC3 substrate | Q9Y4P1 | ATG4B cleavage of LC3-PLA2, NBD-HPC fluorescence, 1 h | inhibition, % at 8.33 µM | 340,000 compounds, 0.51% hits; in the data active = inhibition above about 40%
Target sequence (Q9Y4P1 whole entry, looked up): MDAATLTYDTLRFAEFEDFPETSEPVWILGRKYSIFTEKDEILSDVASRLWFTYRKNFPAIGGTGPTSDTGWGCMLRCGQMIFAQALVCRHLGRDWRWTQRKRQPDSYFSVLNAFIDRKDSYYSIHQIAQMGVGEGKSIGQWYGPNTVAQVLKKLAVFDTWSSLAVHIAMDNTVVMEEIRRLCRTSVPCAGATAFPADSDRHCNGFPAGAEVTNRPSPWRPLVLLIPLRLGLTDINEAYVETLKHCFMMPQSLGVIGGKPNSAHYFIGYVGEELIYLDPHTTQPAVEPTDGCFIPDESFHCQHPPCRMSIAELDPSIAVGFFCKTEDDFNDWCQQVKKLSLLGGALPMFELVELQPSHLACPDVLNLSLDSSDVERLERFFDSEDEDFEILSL
VIM-2 inhibitor = inhibitors of Pseudomonas aeruginosa VIM-2 metallo-beta-lactamase | inhibition, % at 5.6 µM | AID 1527 | 290,000 compounds, 0.89% hits | purified VIM-2, nitrocefin hydrolysis, epi-absorbance fluorescence;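 active = inhibition above the mean of all tested compounds plus 3 SD, cutoff set per screening run, cut at about 7.5% in these data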;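 also: red hydrolysis product quenches plate fluorescence so inhibitors raise well fluorescence; 0% = enzyme with DMSO and 100% = DMSO without enzyme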
PvdQ acylase = blocks Pseudomonas aeruginosa PvdQ acylase activity; AID 488965; 340,000 compounds, 0.063% hits; inhibition, % at 10 µM; purified PvdQ acylase, fluorescence plate reader; in the data active = inhibition above about 30%, passing the limit was not always enough;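 also: 0% = vehicle neutral wells and 100% = reference inhibitor wells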
HKDC1 inhibitor = inhibitors of human hexokinase HKDC1 | recombinant HKDC1, G6PDH/diaphorase resazurin coupled fluorescence | inhibition, % at 20 µM | 340,000 compounds, 0.16% hits;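 active = inhibition above about 35% when tested at 20 µM, limit read from the data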;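 also: plate controls were DMSO wells with enzyme for no effect and DMSO wells lacking enzyme for full effect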
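Assay system – recombinant HKDC1 (HK5) hexokinase enzyme, produced in-house · Input – HKDC1 at 5 µg/mL · Reagent – glucose plus 1 mM ATP as hexokinase substrates · Timing – 90 min reaction incubation at room temperature, dark · Measured by – G6PDH/diaphorase-coupled fluorescence, 1 mM NADP, 100 µM resazurin, 525/613 nm · Benchmarks – DMSO-enzyme wells negative, buffer-substituted wells positive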
HKDC1 act conf = confirmation of human HKDC1 activators; shares compounds with HKDC1 inhibitor; recombinant HKDC1, G6PDH/diaphorase resazurin fluorescence; hits give low values; inhibition, % at 20 µM; 740 compounds, 14% hits; AID 504708;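 active = inhibition at or below a set negative limit, negative inhibition meaning the enzyme was activated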
* = called active by the depositor; x = no result given.

SMILES	beta cell repl	IMP-1 inhibitor	ATG4B inh	VIM-2 inhibitor	PvdQ acylase	HKDC1 inhibitor	HKDC1 act conf
O=[N+]([O-])c1ccc(NN=Cc2ccc(O)cc2O)nc1	x	x	0.2	x	-8.1	37.1*	50.8
O=C1C(C2=C(O)c3ccccc3C2=O)=Nc2ccccc21	-6.6	0.3	-13.7	-0.1	-12.5	-242.4	-161.8*
CCN(C(=O)CN1CCCCC1)c1c(N)n(Cc2ccccc2)c(=O)[nH]c1=O	-1.0	x	-1.1	x	-0.5	-1.8	x
COc1ccc(-c2n[nH]c(=S)n2-c2cc(OC)ccc2OC)cc1	-2.6	-3.4	-1.2	1.5	-4.6	-0.3	x
CCCc1nc2oc3c(OC)ncnc3c2c2c1COC(C)(C)C2	2.3	-4.6	-16.6	-1.6	-4.0	36.5*	42.4
O=C1C2C3C=CC(C3)C2C(=O)N1c1ccncc1 (stereo not drawn)	-3.1	-1.7	-3.6	-0.2	-12.3	-1.8	x
Cc1ccc(NC(=O)CN2CCN(C(=O)c3ccco3)CC2)cc1S(=O)(=O)N(C)C	x	x	-9.3	x	-19.1	-3.3	x
COc1ccc2[nH]c3c(NCc4ccco4)ncnc3c2c1	-1.0	-1.1	3.9	-4.5	x	6.5	x
CCCc1nc2oc3c(NCCOCCO)ncnc3c2c2c1COC(C)(C)C2	-0.6	-1.9	-8.8	-1.8	-16.8	38.8*	41.7
CC(C)c1nc2oc3c(=O)[nH]cnc3c2c2c1COC(C)(C)C2	1.4	-3.0	-6.8	-3.1	-9.7	35.5*	48.4
COc1ccc(C2Nc3ccccc3C(=O)N2Cc2ccco2)cc1COc1ccc(F)cc1 (stereo not drawn)	-5.2	-2.0	0.0	-1.2	-7.6	5.0	x
COC(=O)c1ccc(COc2ccccc2/C=N/Nc2cccc(C(=O)O)c2)cc1	x	-4.1	15.9	-1.5	-11.7	-2.1	x
Cc1cnc(C(=O)N2CCCC(C(=O)c3ccc(C(C)(C)C)cc3)C2)cn1 (stereo not drawn)	-3.8	-2.0	5.8	-2.2	-11.4	-3.4	x
CCC[C@H](CN[C@@H](CNC)[C@H](C)O)NCCc1ccc(OC)cc1	-0.5	-0.5	10.9	1.3	6.9	-6.2	x
CC(C)c1nc2oc3c(NCC4CCCO4)ncnc3c2c2c1COC(C)(C)C2 (stereo not drawn)	x	-1.6	-2.8	-2.6	-11.1	40.0*	62.8
Oc1ccc(O)c(Cc2nc3ccccc3s2)c1	-5.6	-0.9	5.4	2.1	2.9	45.4*	36.8
COc1ccccc1N1CCN(CCN2C(=O)C3CCCCN3C2=O)CC1 (stereo not drawn)	-5.7	0.5	-4.1	0.2	-13.7	-7.4	x
Oc1ccc(CN2CCCCC2)c2cccnc12	-3.5	-2.7	5.3	0.5	-6.5	-6.0	x
O=C1C(Cl)=C(N2CCN(c3ccccc3[N+](=O)[O-])CC2)C(=O)c2ccccc21	x	1.1	8.9	2.9	4.1	40.0*	-9.4
O=S(=O)(CCSc1nc2ccccc2s1)c1nc2ccccc2s1	-5.7	-1.6	1.1	-3.2	-4.7	39.0*	-0.1
Cc1nn(-c2ccccc2)c(Cl)c1CN(C(=O)CCl)c1ccc(Cl)cc1	x	-4.3	5.8	-1.8	-10.7	38.2*	13.0
CC(=NNC(=S)N1CCN(C2CCCCCC2)CC1)c1ccccn1	x	x	13.1	x	-1.8	-42.4	-39.9*
Cn1nc(C(F)(F)F)c(-c2ccc(Br)cc2)c1NC(=O)Nc1ccc(F)cc1F	-3.3	-3.8	3.5	-2.1	-0.5	-0.7	x
CCN(CC)CCCN(C(=O)c1cccc(C)c1)c1nc(-c2ccc(OC)cc2)cs1	-5.0	-2.2	5.1	-0.5	-20.6	-1.6	x
Oc1ccc(/C=N/Nc2ncc(Br)cn2)c(O)c1	-0.7	-4.9	1.0	-1.2	-5.6	39.0*	44.6
SMILES	beta cell repl	IMP-1 inhibitor	ATG4B inh	VIM-2 inhibitor	PvdQ acylase	HKDC1 inhibitor	HKDC1 act conf
COc1ccc2c(-c3ccccc3)cc(SCC(=O)NC3CCS(=O)(=O)C3)nc2c1 (stereo not drawn)	0.8	-1.2	-14.3	-1.2	-8.2	18.2	x
O=C(NNC1CC(=O)N(c2ccccc2)C1=O)c1ccccc1Cl (stereo not drawn)	-2.7	-2.5	-3.1	-1.5	-2.6	-6.0	x
CC(C)c1nc2oc3c(NCCO)ncnc3c2c2c1COC(C)(C)C2	-0.8	-2.7	-6.6	-0.7	-17.4	45.7*	66.2
COc1cc2c(cc1OC)-c1cc(NCc3ccccn3)nc(=O)n1CC2	-2.9	1.2	-10.0	-2.7	-5.6	58.5*	54.0
S=C(NN=C(c1ccccc1)c1ccccn1)N(Cc1ccccn1)Cc1ccccn1	x	x	3.1	x	-5.8	-46.0	-59.4*
CCC1(c2ccc(OC)cc2)NC(=O)N(CC(=O)c2ccc3c(c2)OCCO3)C1=O (stereo not drawn)	-2.6	x	-11.2	x	-0.2	-7.5	x
